Our source for the IC50 and Control values is ChEMBL document CHEMBL1128581, “Structure-activity relationships of analogues of thapsigargin modified at O-11 and O-12” (J Med Chem, 1995).

A short description of test [1]: Activity against [Ca2+]-ATPase in rabbit white skeletal muscle sarcoplasmic reticulum vesicles.
The species entered for test [2] is Oryctolagus cuniculus. Kind of test: Inhibition of the [Ca2+]-ATPase by the compound (10000 nM) was determined by the decrease in rate of formation of inorganic phosphate compared to control. Also noted: scale not given: the % may be the effect or the level left. An outline of the steps: (§1)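 Leaky SR vesicles (5 μg/mL protein) from New Zealand white rabbit hind-leg muscle in pH 7.0 buffer: KCl 120 mM, MOPS 25 mM, EGTA 0.5 mM, CaCl2 0.44 mM, MgCl2 2 mM, A23187 1 μM. Compound added in DMSO (<1%), 5 min preincubation at 30 °C, then ATP 1 mM final. Pi read by malachite green at ≥8 time points; rate from slope.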

Test [3] is filed under the species Oryctolagus cuniculus. The test is described as follows: Inhibition of the [Ca2+]-ATPase by the compound (50000 nM) was determined by the decrease in rate of formation of inorganic phosphate compared to control. Also noted: scale not given: the % may be the effect or the level left. An outline of the steps: as §1
Test [4] is described as follows: Activity against [Ca2+]-ATPase in rabbit white muscle sarcoplasmic reticulum vesicles.
Test [5] is filed under the species Oryctolagus cuniculus. The test is described as follows: Inhibition of the [Ca2+]-ATPase by coincubation of the enzyme with the Thapsigargin (activity=56.7) along with the compound at 1000 nM concentration. Also noted: scale not given: the % may be the effect or the level left.
The species named for test [6] is Oryctolagus cuniculus. Kind of test: Inhibition of the [Ca2+]-ATPase by coincubation of the enzyme with the Thapsigargin (activity=56.7) along with the compound at 10000 nM concentration. Also noted: scale not given: the % may be the effect or the level left.
The species entered for test [7] is Oryctolagus cuniculus. Kind of test: Inhibition of the [Ca2+]-ATPase by coincubation of the enzyme with the Thapsigargin (activity=56.7) along with the compound at 50000 nM concentration. Also noted: scale not given: the % may be the effect or the level left.
Test [8] is filed under the species Oryctolagus cuniculus. The test is described as follows: Inhibition of the [Ca2+]-ATPase by the compound (1000 nM) was determined by the decrease in rate of formation of inorganic phosphate compared to control. Also noted: scale not given: the % may be the effect or the level left. A digest of the protocol:
as §1

The species entered for test [9] is Oryctolagus cuniculus. The test is described as follows: Inhibition of the [Ca2+]-ATPase by coincubation of the enzyme with the Thapsigargin (activity=53.9) along with the compound at 20 nM concentration. Also noted: scale not given: the % may be the effect or the level left.
The species entered for test [10] is Oryctolagus cuniculus. Kind of test: Inhibition of the [Ca2+]-ATPase by the compound (100 nM) was determined by the decrease in rate of formation of inorganic phosphate compared to control. Also noted: scale not given: the % may be the effect or the level left. An outline of the steps: as §1
For test [11], the species on record is Oryctolagus cuniculus. The test is described as follows: Inhibition of the [Ca2+] - ATPase by coincubation of the enzyme with the Thapsigargin (activity=53.9) along with the compound at 1 nM concentration. Also noted: scale not given: the % may be the effect or the level left.
The species named for test [12] is Oryctolagus cuniculus. The test is described as follows: Inhibition of the [Ca2+]-ATPase by coincubation of the enzyme with the Thapsigargin (activity=53.9) along with the compound at 100 nM concentration. Also noted: scale not given: the % may be the effect or the level left.
The species named for test [13] is Oryctolagus cuniculus. Kind of test: Inhibition of the [Ca2+]-ATPase by the compound (20 nM) was determined by the decrease in rate of formation of inorganic phosphate compared to control. Also noted: scale not given: the % may be the effect or the level left. An outline of the steps:
as §1

Test [14] is filed under the species Oryctolagus cuniculus. The test is described as follows: Inhibition of the [Ca2+]-ATPase by the compound (1 nM) was determined by the decrease in rate of formation of inorganic phosphate compared to control. Also noted: scale not given: the % may be the effect or the level left. A digest of the protocol: as §1
For test [15], the species on record is Oryctolagus cuniculus. Kind of test: Inhibition of the [Ca2+]-ATPase by the compound (30 nM) was determined by the decrease in rate of formation of inorganic phosphate compared to control. Also noted: scale not given: the % may be the effect or the level left. A digest of the protocol:
as §1

The species entered for test [16] is Oryctolagus cuniculus. The test is described as follows: Inhibition of the [Ca2+]-ATPase by coincubation of the enzyme with the Thapsigargin (activity=49.4) along with the compound at 30 nM concentration. Also noted: scale not given: the % may be the effect or the level left.
Test [17] is filed under the species Oryctolagus cuniculus. The test is described as follows: Inhibition of the [Ca2+]-ATPase by coincubation of the enzyme with the Thapsigargin (activity=49.4) along with the compound at 1 nM concentration. Also noted: scale not given: the % may be the effect or the level left.
The species named for test [18] is Oryctolagus cuniculus. The test is described as follows: Inhibition of the [Ca2+]-ATPase by coincubation of the enzyme with the Thapsigargin (activity=49.4) along with the compound at 200 nM concentration. Also noted: scale not given: the % may be the effect or the level left.
The species named for test [19] is Oryctolagus cuniculus. The test is described as follows: Inhibition of the [Ca2+]-ATPase by the compound (200 nM) was determined by the decrease in rate of formation of inorganic phosphate compared to control. Also noted: scale not given: the % may be the effect or the level left. An outline of the steps:
as §1

The species entered for test [20] is Oryctolagus cuniculus. The test is described as follows: Inhibition of the [Ca2+]-ATPase by coincubation of the enzyme with the Thapsigargin (activity=53.3) along with the compound at 100 nM concentration. Also noted: scale not given: the % may be the effect or the level left.
The species entered for test [21] is Oryctolagus cuniculus. The test is described as follows: Inhibition of the [Ca2+]-ATPase by coincubation of the enzyme with the Thapsigargin (activity=53.3) along with the compound at 20 nM concentration. Also noted: scale not given: the % may be the effect or the level left.
The species named for test [22] is Oryctolagus cuniculus. The test is described as follows: Inhibition of the [Ca2+]-ATPase by coincubation of the enzyme with the Thapsigargin (activity=53.3) along with the compound at 1 nM concentration. Also noted: scale not given: the % may be the effect or the level left.
For test [23], the species on record is Oryctolagus cuniculus. Kind of test: Inhibition of the [Ca2+]-ATPase by the compound (500 nM) was determined by the decrease in rate of formation of inorganic phosphate compared to control. Also noted: scale not given: the % may be the effect or the level left. An outline of the steps:
as §1

The species entered for test [24] is Oryctolagus cuniculus. Kind of test: Inhibition of the [Ca2+]-ATPase by coincubation of the enzyme with the Thapsigargin (activity=56.5) along with the compound at 5000 nM concentration. Also noted: scale not given: the % may be the effect or the level left.
For test [25], the species on record is Oryctolagus cuniculus. The test is described as follows: Inhibition of the [Ca2+]-ATPase by coincubation of the enzyme with the Thapsigargin (activity=56.5) along with the compound at 100 nM concentration. Also noted: scale not given: the % may be the effect or the level left.
Test [26] is filed under the species Oryctolagus cuniculus. The test is described as follows: Inhibition of the [Ca2+]-ATPase by the compound (5000 nM) was determined by the decrease in rate of formation of inorganic phosphate compared to control. Also noted: scale not given: the % may be the effect or the level left. An outline of the steps: as §1
Test [27] is filed under the species Oryctolagus cuniculus. The test is described as follows: Inhibition of the [Ca2+]-ATPase by coincubation of the enzyme with the Thapsigargin (activity=56.5) along with the compound at 500 nM concentration. Also noted: scale not given: the % may be the effect or the level left.

For `C/C=C(/C)C(=O)O[C@H]1C(C)=C2[C@H]([C@@H]1OC(=O)CCCCC)[C@@](C)(OC(C)=O)C[C@H](OC(=O)CCC)[C@@]1(O)[C@H]2O[C@@H](OC(C)=O)[C@@]1(C)O`, it took 0.0184 µM to reach half-maximal inhibition in test [1] (IC50).
For `C/C=C(/C)C(=O)O[C@H]1C(C)=C2[C@H]([C@@H]1O)[C@@](C)(O)C[C@H](OC(=O)CCC)[C@@]1(O)[C@H]2O[C@H]2OC(C)(C)O[C@]21C`, the Control in the test filed under Oryctolagus cuniculus [2] amounted to 82.6%; in the test filed under Oryctolagus cuniculus [3] it was 50.9%; in the test listed under Oryctolagus cuniculus [5] it was 53.8%; in the test filed under Oryctolagus cuniculus [6] it was 43.5%; in the test filed under Oryctolagus cuniculus [7], 25.1%; in the test filed under Oryctolagus cuniculus [8], 98.6%. For the same molecule, in [4], the IC50 turned out to be 60.6 µM.
`C/C=C(/C)C(=O)O[C@H]1C(C)=C2[C@H]([C@@H]1OC(=O)CCCCC)[C@@](C)(OC(C)=O)C[C@H](OC(=O)CCC)[C@@]1(O)[C@H]2O[C@H]2OC(C)(C)O[C@]21C`: the Control in the test filed under Oryctolagus cuniculus [9] worked out at 49.3%; in the test listed under Oryctolagus cuniculus [10], 66.6%; in the test filed under Oryctolagus cuniculus [11], 55.7%; in the test listed under Oryctolagus cuniculus [12], 34.7%; in the test listed under Oryctolagus cuniculus [13], 81.2%; in the test filed under Oryctolagus cuniculus [14], 100%. Further, the half-inhibitory concentration (IC50) in test [1] worked out at 0.157 µM.
Take `C/C=C(/C)C(=O)O[C@H]1C(C)=C2[C@H]([C@@H]1OC(=O)CCCCC)[C@@](C)(OC(C)=O)C[C@H](OC(=O)CCC)[C@@]1(O)[C@H]2O[C@H]2O[C@]21C`: the 50% inhibitory concentration (IC50) in [1] came to 0.0517 µM.
`C/C=C(/C)C(=O)O[C@H]1C(C)=C2[C@H]([C@@H]1OC(=O)CCCCCCC)[C@@](C)(O)C[C@H](OC(=O)CCCCCCC)[C@@]1(O)[C@H]2OC(O)[C@@]1(C)O` (some centres not stated) registered an IC50 in test [1] of 0.12 µM. For the same molecule, the Control was 68.9% in the test filed under Oryctolagus cuniculus [15]; 34.6% in the test listed under Oryctolagus cuniculus [16]; 51.1% in the test listed under Oryctolagus cuniculus [17]; 16.2% in the test filed under Oryctolagus cuniculus [18]; 21.9% in the test listed under Oryctolagus cuniculus [19]; 98.4% in the test filed under Oryctolagus cuniculus [14].
`C/C=C(/C)C(=O)O[C@H]1C(C)=C2[C@H]([C@@H]1OC(=O)CCCCC)[C@@](C)(OC(C)=O)C[C@H](OC(=O)CCC)[C@@]1(O)[C@H]2O[C@H]2O[C@@H](OCC)O[C@]21C` returned an IC50 in test [1] of 0.388 µM. Besides, the Control in the test filed under Oryctolagus cuniculus [10] worked out at 78.6%; in the test listed under Oryctolagus cuniculus [20] it was 36.8%; in the test listed under Oryctolagus cuniculus [21] it was 41.6%; in the test listed under Oryctolagus cuniculus [22], 52.5%; in the test filed under Oryctolagus cuniculus [13], 98.4%; in the test filed under Oryctolagus cuniculus [14] it was 101%.
As to `C/C=C(/C)C(=O)O[C@H]1C(C)=C2[C@H]([C@@H]1OC(=O)CCCCC)[C@@](C)(O)C[C@H](OC(=O)CCC)[C@@]1(O)[C@H]2O[C@H]2OC(C)(C)O[C@]21C`, the Control in the test filed under Oryctolagus cuniculus [23] was 87%; in the test filed under Oryctolagus cuniculus [24], 24%; in the test filed under Oryctolagus cuniculus [10], 97%; in the test listed under Oryctolagus cuniculus [25] it was 52.3%; in the test filed under Oryctolagus cuniculus [26], 53.7%; in the test listed under Oryctolagus cuniculus [27] it was 49%. This molecule also yielded an IC50 in [4] of 5.59 µM.
For `C/C=C(/C)C(=O)O[C@H]1C(C)=C2[C@H]([C@@H]1OC(=O)CCCCC)[C@@](C)(OC(C)=O)C[C@H](OC(=O)CCC)[C@@]1(O)[C@H]2O[C@@H](O)[C@@]1(C)O.C/C=C(/C)C(=O)O[C@H]1C(C)=C2[C@H]([C@@H]1OC(=O)CCCCC)[C@@](C)(OC(C)=O)C[C@H](OC(=O)CCC)[C@@]1(O)[C@H]2O[C@H](O)[C@@]1(C)O`, the concentration for half-maximal inhibition (IC50) in [1] was determined as 0.0156 µM.
In test [1], `C/C=C(/C)C(=O)O[C@H]1C(C)=C2[C@H]([C@@H]1OC(=O)CCCCC)[C@@](C)(OC(C)=O)C[C@H](OC(=O)CCC)[C@@]1(O)[C@H]2OC(=O)[C@@]1(C)O` showed a half-inhibitory concentration (IC50) of 0.0098 µM.
The same measure, in the same setting: the value for `C/C=C(/C)C(=O)O[C@H]1C(C)=C2[C@H]([C@@H]1OC(=O)CCCCCCC)[C@@](C)(OC(C)=O)C[C@H](OC(=O)CCC)[C@@]1(O)[C@H]2OC(=O)[C@@]1(C)O` [THAPSIGARGIN] was 0.0096 µM; that for `C/C=C(/C)C(=O)O[C@H]1C(C)=C2[C@H]([C@@H]1OC(=O)CCCCC)[C@@](C)(OC(C)=O)C[C@H](OC(=O)CCC)[C@@]1(O)[C@H]2O[C@H](OCC)[C@@]1(C)O` was 0.0112 µM.
Same read-out and setting: the value for `C/C=C(/C)C(=O)O[C@H]1C(C)=C2[C@H]([C@@H]1OC(=O)CCCCC)[C@@](C)(OC(C)=O)C[C@H](OC(=O)CCC)[C@@]1(O)[C@H]2O[C@H]2O[C@H](OCC)O[C@]21C` was 0.0241 µM.

What is called IC50 is the midpoint of a concentration-inhibition curve.
